For orientation: IC50 means the concentration at which inhibition is half-maximal.

These results are taken from publication PMC2753403 (Journal of the American Chemical Society, 2009).

SMILES strings stand for the structures. Values joined by “and” are separate entries in the source; they are usually repeats but may differ in a detail not shown here. Equal values may be shown once. Read-outs that look alike come from different tables or passages of the source.

Data set [1] relates to human tumor cell lines: MCF-7, NCI-H460 and SF-268. The experiment in a line: FOH/GGOH rescue of cell growth inhibition. Conditions: for rescue from growth inhibition by GGOH: 20 μM GGOH added; for rescue from growth inhibition by FOH: 20 μM FOH added. Type of data set: cell-based. Put shortly:
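Cells were grown in RPMI-1640 with 10% FBS and 2 mM L-glutamine at 37°C, 5% CO2. They were seeded at 5,000 cells/well with test compound added, and each well also received FOH or GGOH from ethanol stocks at a fixed 20 μM. After 4 days, growth was read by MTT.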

Another data set relates to mouse fetal metatarsal. The data set can be described thus: Mouse fetal metatarsal 45Ca2+ release inhibition assay. The following applies: read-out: IC50, 45Ca2+ release inhibition.
For another data set, the target named is T1, Human FPPS (Homo sapiens, UniProt P14324).
T1 sequence (P14324 1-419): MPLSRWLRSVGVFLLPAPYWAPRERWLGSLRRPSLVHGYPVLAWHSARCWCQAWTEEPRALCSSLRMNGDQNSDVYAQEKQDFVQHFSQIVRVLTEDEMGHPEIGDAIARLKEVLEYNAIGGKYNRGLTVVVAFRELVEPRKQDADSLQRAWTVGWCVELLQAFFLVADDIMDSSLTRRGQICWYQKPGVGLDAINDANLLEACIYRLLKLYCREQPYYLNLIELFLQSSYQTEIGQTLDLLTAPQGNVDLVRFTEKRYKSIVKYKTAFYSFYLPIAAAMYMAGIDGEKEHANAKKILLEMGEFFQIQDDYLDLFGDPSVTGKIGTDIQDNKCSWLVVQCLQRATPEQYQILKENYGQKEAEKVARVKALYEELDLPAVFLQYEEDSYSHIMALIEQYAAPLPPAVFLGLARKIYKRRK
The experiment in a line: Human FPPS inhibition. Format: biochemical. Put shortly: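 Recombinant human FPPS condensed geranyl diphosphate with isopentenyl diphosphate, followed by a continuous spectrophotometric phosphate-release assay. Buffer was 50 mM Tris-HCl, 1 mM MgCl2, pH 7.4. Enzyme and test compound were preincubated 30 min at 20°C. IC50 came from a dose-response curve fit.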

In data set [2] the test system is human tumor cell lines: MCF-7, NCI-H460 and SF-268. The data set can be described thus: Tumor cell growth inhibition. Format: cell-based. Put shortly:
(§1)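 Cells were grown in RPMI-1640 with 10% FBS and 2 mM L-glutamine at 37°C, 5% CO2, 100% humidity, and seeded at 5,000 cells/well. Test compound came from 0.01 M water stocks as a half-log serial dilution series (0.316 mM to 0.1 pM) prepared before addition. Plates ran 4 days, then MTT dose-response.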

Another data set has as its system SK-ES-1 sarcoma cells. The data set can be described thus: SK-ES-1 sarcoma mouse xenograft. Format: in vivo. Conditions: athymic nude mice, 5 μg daily intraperitoneal, 30 days. The essentials:
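Four 6-week-old athymic nude mice each received 1.5×10^7 human SK-ES-1 cells subcutaneously in the right flank. Treatment was daily intraperitoneal test compound (5 μg) for 30 days, or physiological saline. Tumor diameters and body weight were measured weekly, and volume = (smallest diameter)2 × (largest diameter)/2. Statistics used one-way ANOVA with Fisher's PLSD, with p < 0.05 taken as significant.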

Another data set concerns MCF-7. The data set can be described thus: MCF-7 cell growth inhibition. Format: cell-based. Conditions: Homo sapiens, MCF7, 96 h, read-out: IC50, tumor cell growth inhibition. The essentials: as §1
The next data set has as its system MDA-MB-231 cells. The experiment in a line: Matrigel invasion assay. Type of data set: cell-based, human. Conditions: 24 hours treatment, up to 10 μM.
Data set [3] can be described thus: 14C-labelled olpadronate displacement bone-binding model. The following applies: fetal mouse metatarsals, Figure 8b.
For the next data set, the system named is breast cancer patients. The following applies: Phase III, 1803 breast cancer patients, zoledronate (+hormone) therapy; cited from earlier work.
[4] abbreviates: mouse fetal metatarsal, Figure 8a.

In the case of `CC(C)=CCCC(C)=CCC(CC=C(C)CCC=C(C)C)(P(=O)(O)O)P(=O)(O)O` [1,1-digeranylmethylene bisphosphonate, reference compound], in data set [1], the “rescue from growth inhibition by GGOH” value is recorded as “rescue by GGOH”.
As to `O=P(O)(O)C(O)(Cc1cccc(-c2cccc(NS(=O)(=O)c3ccc4ccccc4c3)c2)c1)P(=O)(O)O` [BPH-675], in data set [1], the “rescue from growth inhibition by FOH” value is “FOH has no effect” and the “rescue from growth inhibition by GGOH” value was “almost fully reversed by addition of 20 μM GGOH”. Further, in the data set on mouse fetal metatarsal (setting [4]), the IC50 is roughly 30 µM. The “FPPS inhibition (in words)” value at Human FPPS is “very weak”.
With `CCCCCCCCCCOc1ccc[n+](CC(P(=O)([O-])O)P(=O)(O)O)c1` (centres unmarked) [BPH-715], the “IC50 in tumor cell growth inhibition, fold lower than zoledronate” value in data set [2] (versus zoledronate) is listed as ~ 100 fold. For the same compound, in data set [1], the “rescue from growth inhibition by FOH” value is listed as “no rescue by either FOH or GGOH” and the “rescue from growth inhibition by GGOH” value is given as “no rescue by either FOH or GGOH”. Besides, in the data set on SK-ES-1 sarcoma cells, the “weight loss or other adverse effect” value is “no weight loss or other adverse effect observed”. In addition, the IC50 in the data set with mouse fetal metatarsal (setting [4]) was 2.9 µM and ~2.9 µM.
`CCCCCCCCCCCCOc1ccc[n+](CC(P(=O)(O)O)P(=O)(O)O)c1` [BPH-716]: the “activity in the cell assays compared with BPH-715” value in data set [2] (growth inhibition and Matrigel invasion assays) is on record as “about the same activity as BPH-715”. Moreover, in the data set with mouse fetal metatarsal (setting [4]), the concentration for half-maximal inhibition (IC50) was roughly 1.3 µM.
For `NCCC(O)(P(=O)(O)O)P(=O)(O)O` [pamidronate], in the data set with MCF-7, the IC50 is roughly 140 µM.
On to `O=P(O)(O)C(O)(Cn1ccnc1)P(=O)(O)O` [zoledronate], for which the IC50 is roughly 15 µM in the data set with MCF-7 and roughly 0.1 µM with mouse fetal metatarsal (Mus musculus). Besides, the “rescue from growth inhibition by GGOH” value in data set [1] was “only a partial rescue by GGOH”. Besides, the “effect on MDA-MB-231 invasion” value with MDA-MB-231 cells was “essentially no effect even at 10 μM”. In addition, the “reduction in tumor cell growth (tumor volume)” value in the data set on SK-ES-1 sarcoma cells is “significant (p < 0.01) reduction in tumor cell growth versus control”. The “displacement of bound 14C-labelled olpadronate” value in data set [3] is on record as “far more effective in displacing this bound bisphosphonate than are the lipophilic species”. Moreover, in the data set on breast cancer patients, the “reduced risk of cancer returning, or death” value is 36%.
